Most compounds without a hit are left out; they make up all but 2.1% or so of the library.
SUMO1 PPI mod: alters human SUMO1 binding to SIM partners | SUMO1 binding to a labelled peptide, TR-FRET, 1 h | inhibition, % at 20 µM | 0.33% of 360,000 active; in the data active = inhibition above about 37%
Scp1 inh: blocks human Scp-1 phosphatase activity; Recombinant Scp1, phosphopeptide, malachite green phosphate absorbance; inhibition, % at 20 µM; 0.88% of 340,000 active; AID 493091;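 active = inhibition above about 50% at 20 µM, limit read from the data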
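Test system – truncated SCP-1 phosphatase (76-261aa) · Reagent – Phosphorylated 17-residue peptide substrate · Incubation – 45 min room-temperature reaction, 5 min colour, 30 min stabiliser · Detection – colorimetric phosphate reagent with accelerator and stabiliser, absorbance at 630 nm · Measure – % inhibition at 20 µM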
GRK2 aptamer HTS: blocks RNA aptamer binding to human GRK2; P25098; bead flow cytometry, FAM-aptamer displacement from GRK2; inhibition of aptamer binding, % at 10 µM; 0.59% of 330,000 active;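 active = inhibition of aptamer binding above 40%, roughly 3 SD of noise, on plates passing a quality check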;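 note: median bead fluorescence of bound FAM aptamer so fluorescent compounds give negative values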
STEP inh: STEP (human) phosphatase inhibition. 0.25% of 360,000 active. recombinant STEP, OMFP fluorogenic substrate, fluorescence. P54829. inhibition, % at 20 µM. AID 588621;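 active = inhibition at 20 µM, scaled per plate between control wells, above about 37%, limit read from the data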
Target sequence (P54829 whole entry, looked up): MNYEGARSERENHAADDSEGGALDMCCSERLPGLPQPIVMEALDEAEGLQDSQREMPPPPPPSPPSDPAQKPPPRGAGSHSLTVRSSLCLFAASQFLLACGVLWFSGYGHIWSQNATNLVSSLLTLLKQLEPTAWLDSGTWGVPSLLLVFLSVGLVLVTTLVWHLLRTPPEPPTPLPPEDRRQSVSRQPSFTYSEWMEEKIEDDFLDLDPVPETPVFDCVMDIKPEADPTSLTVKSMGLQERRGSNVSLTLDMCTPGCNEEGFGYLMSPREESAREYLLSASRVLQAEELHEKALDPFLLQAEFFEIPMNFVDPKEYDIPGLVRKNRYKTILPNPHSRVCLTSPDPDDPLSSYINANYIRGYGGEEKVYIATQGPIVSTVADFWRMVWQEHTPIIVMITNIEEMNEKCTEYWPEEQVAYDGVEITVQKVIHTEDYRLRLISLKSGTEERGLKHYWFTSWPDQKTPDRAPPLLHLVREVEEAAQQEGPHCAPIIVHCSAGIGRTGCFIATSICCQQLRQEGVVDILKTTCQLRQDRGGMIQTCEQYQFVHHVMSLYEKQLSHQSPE
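Assay system: isolated STEP enzyme / Timing: 20 min at room temperature, dark / Doses: 20 µM, 1% DMSO / Technique: fluorescence intensity, excitation 480 nm, emission 540 nm / Reagent: fluorogenic phosphatase substrate OMFP at 25 µM final / Measure: percent inhibition scaled to no-enzyme and uninhibited-enzyme controls, plate-pattern corrected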
DNMT1 block: inhibitors of human DNMT1; P26358; DNMT1 molecular beacon, Hinp1I cleavage, fluorescence; inhibition (reported as % activation of signal), % at 10 µM; AID 588458; 0.83% of 360,000 active; in the data active = inhibition above about 50%
LMPTP block: LMPTP (human) inhibition; AID 651560; 0.22% of 360,000 active; P24666; recombinant LMPTP-A, OMFP fluorogenic substrate, fluorescence intensity; inhibition, % at 20 µM;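 active = compounds that cut the enzyme signal by at least half of the control window in the single-dose screen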
Target sequence (P24666 whole entry, looked up): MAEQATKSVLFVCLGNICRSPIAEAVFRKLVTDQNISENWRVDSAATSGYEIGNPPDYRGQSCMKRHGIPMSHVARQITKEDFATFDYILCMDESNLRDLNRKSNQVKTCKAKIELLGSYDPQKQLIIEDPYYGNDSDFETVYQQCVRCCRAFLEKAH
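Test system: LMPTP-A phosphatase enzyme. Amount: LMPTP-A at 0.625 nM final in the reaction. Reagent: OMFP substrate, 400 µM final. Times: 50 min at room temperature. Signal: endpoint fluorescence intensity from OMFP dephosphorylation. Read-out basis: % inhibition. Benchmarks: no-enzyme and uninhibited controls.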
Scp1 confirm: confirmation of human Scp-1 phosphatase inhibitors | recombinant SCP-1 catalytic domain, phosphate release, malachite green absorbance | shares compounds with Scp1 inh | inhibition, % at 20 µM | 61% of 2,500 active | AID 540281
Scp-1 MG ctr: counter-screen for Scp-1 inhibitors: colorimetric interference; shares compounds with Scp1 inh; Colorimetric interference counterscreen, malachite green absorbance 630 nm; apparent inhibition (interference), % at 20 µM; 2,500 tested, under 10 active; AID 540313;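 note: compounds added after enzyme reaction finished so only phosphate colour detection is probed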
Scp-1 Tm shift: validation of human Scp-1 inhibitors by thermal shift binding; shares compounds with Scp1 inh; Recombinant SCP1, Sypro Orange thermal shift Tm; thermal shift relative to vanadate control, % at 40 µM; 25% of 1,500 active;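 active = substances whose mean melting-temperature shift, as a percentage of the reference inhibitor's shift, reaches about 5.3%, limit read from the data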
Large screens that a line does not name were inactive (follow-up assays come after a bar, where shown).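 Rule for the calls, unless noted: active = inhibition of at least 30% at 20 µM; inactive = the rest.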

O=C(Nc1ccc(Cl)cc1)OCc1cn(-c2ccc(Cl)cc2)nn1	Scp1 inh 84.0 | Scp1 confirm inactive | Scp-1 MG ctr inactive
Cc1ccccc1CSCC(=O)c1c(N)n(CC(C)C)c(=O)n(C)c1=O	none
CN(C)C(=O)CN1c2cccc3cccc(c23)S1(=O)=O	none
Cc1cc(N=NC(=O)c2ccccc2O)c2ccccc2c1O	Scp1 inh 95, STEP inh 97 | Scp1 confirm 79 | Scp-1 MG ctr inactive | Scp-1 Tm shift 12
N=c1c(S(=O)(=O)c2ccc(Br)cc2)cc2c(=O)n3ccccc3nc2n1Cc1ccccc1	none
CCCNC(=O)Nc1nc(C(N)c2ccc(OC)cc2)cs1 (stereo not given)	none (no result: Scp1 inh, GRK2 aptamer HTS)
COc1ccc(CNC(=O)CSc2nnc3c(n2)[nH]c2ccc(OC)cc23)cc1	Scp1 inh 65 | Scp1 confirm 70 | Scp-1 MG ctr inactive | Scp-1 Tm shift inactive
COc1cc(C(=O)N2CCCC(c3cc(C(=O)NCc4ccccc4)no3)C2)cc(OC)c1C (stereo not given)	none (no result: Scp1 inh, GRK2 aptamer HTS)
Cc1cccc2sc(=S)[nH]c12	none (no result: Scp1 inh, GRK2 aptamer HTS)
O=C(N/N=C/c1cc2ccccc2nc1Cl)/C(=C/c1cccs1)NC(=O)c1ccccc1	Scp1 inh 98.7 | Scp1 confirm 34.8 | Scp-1 MG ctr inactive | Scp-1 Tm shift inactive
COc1ccc2[nH]c(=O)c(-c3noc(-c4ccccc4)n3)cc2c1	SUMO1 PPI mod 65, Scp1 inh 82 | Scp1 confirm 60 | Scp-1 MG ctr inactive | Scp-1 Tm shift inactive
O=C(N/N=C/c1ccccn1)c1ccc(N/N=C/c2ccccn2)cc1	none
CC(=O)Nc1cccc(-c2nc3ccccc3n2C(C)C(=O)NC(C)(C)C)c1 (stereo not given)	none (no result: Scp1 inh, GRK2 aptamer HTS, STEP inh, DNMT1 block)
COCCNC(=O)CNC(=O)c1nn(-c2ccc(OC)c(Cl)c2)c(=O)c2ccccc12	none
CCOc1ccccc1NC(=O)N1CCC(NC(=O)c2cccc(C)c2)CC1	Scp1 inh 99.3 | Scp1 confirm 67.2 | Scp-1 MG ctr inactive | Scp-1 Tm shift inactive
CCCn1nc(NC(=O)COC)c2cc3cc(C)ccc3nc21	Scp1 inh 62 | Scp1 confirm inactive | Scp-1 MG ctr inactive
C[C@@H]1CN([C@H](C)CO)C(=O)c2cc(NS(=O)(=O)c3cn(C)cn3)ccc2O[C@H]1CN(C)C(=O)Nc1ccccc1	Scp1 inh 82 | Scp1 confirm inactive | Scp-1 MG ctr inactive
C[N+]1(CC2COC3(CCCCC3)O2)CCCCC1 (stereo not given)	Scp1 inh 107.9 | Scp1 confirm 74.9 | Scp-1 MG ctr inactive | Scp-1 Tm shift inactive
O=C1CC(C(=O)Nc2ccc(O)c(C(=O)O)c2)C(c2ccccc2)O1 (stereo not given)	Scp1 inh 51 | Scp1 confirm 30 | Scp-1 MG ctr inactive | Scp-1 Tm shift inactive
CCc1nc2ccc(C(=O)NCCc3ccccn3)cn2c1N(CCC(C)C)CCN(C)C	none (no result: Scp1 inh, GRK2 aptamer HTS)
Cc1nc2ccc(S(=O)(=O)CCC(=O)NCCc3ccccc3)cc2s1	none (no result: Scp1 inh, GRK2 aptamer HTS)
CCCCNC(=O)c1nc(C2CCN(S(=O)(=O)c3ccccc3C(F)(F)F)CC2)oc1-c1cccc(C(F)(F)F)c1	none (no result: Scp1 inh, GRK2 aptamer HTS)
CN1CCN(S(=O)(=O)c2cccc(C(=O)Oc3ccc(C(C)(C)C)cc3)c2)CC1	none
O=C(CSc1nnc(SCc2ccccc2)s1)N/N=C/C=C/c1ccccc1[N+](=O)[O-]	none
CC1=CCC(C(=O)O)C(C(=O)Nc2ccc(-c3nc4ccc(C)cc4s3)cc2)C1 (stereo not given)	Scp1 inh 50.0 | Scp1 confirm 65.4 | Scp-1 MG ctr inactive | Scp-1 Tm shift inactive
O=C(COC(=O)c1cc(-c2ccccc2Cl)nc2ccccc12)Nc1ncc(C(F)(F)F)cc1Cl	Scp1 inh 50.3 | Scp1 confirm 35.7 | Scp-1 MG ctr inactive | Scp-1 Tm shift inactive
Nc1nc(SCC(=O)Nc2ccccc2C(F)(F)F)[nH]c(=O)c1-c1ccccc1	none
COCc1cccc(-c2csc(C(C)(O)c3cccc(OC)c3)n2)c1 (stereo not given)	none (no result: Scp1 inh, GRK2 aptamer HTS)
C[C@H](CO)N1C[C@H](C)[C@@H](CN(C)C(=O)NC2CCCCC2)Oc2ccc(NS(=O)(=O)c3cccs3)cc2C1=O	Scp1 inh 56 | Scp1 confirm inactive | Scp-1 MG ctr inactive
CCOCCCNC(=O)Cn1cc2c(n1)CCCC2	Scp1 inh 75 | Scp1 confirm inactive | Scp-1 MG ctr inactive
Cc1ccc(CNC(=O)CN(C)S(=O)(=O)c2ccc3c(c2)n(C)c(=O)c(=O)n3C)cc1	none | Scp1 confirm inactive | Scp-1 MG ctr inactive
CCCCN(C(=O)c1cc(-c2ccco2)nc2ccccc12)c1c(N)n(CCCC)c(=O)[nH]c1=O	none (no result: Scp1 inh)
C[n+]1ccccc1/C=C/c1ccc(C#N)cc1	Scp1 inh 99.0 | Scp1 confirm 89.3 | Scp-1 MG ctr inactive | Scp-1 Tm shift inactive
CC(=O)Nc1cccc(NC(=O)Cc2cccs2)c1	none
C/C(=N\NC(=O)c1cc(-c2cccc([N+](=O)[O-])c2)n[nH]1)c1ccccc1O	Scp1 inh 96, STEP inh 97, DNMT1 block 60 | Scp1 confirm 85 | Scp-1 MG ctr inactive | Scp-1 Tm shift 6.3
O=C(C(=Cc1ccc(F)cc1)C(=O)c1ccccc1)c1ccccc1	none (no result: Scp1 inh, GRK2 aptamer HTS)
COc1ccccc1CNC(=O)CN(C)S(=O)(=O)c1ccc2c(c1)c(=O)n(C)c(=O)n2C	none
CCNC(=S)/C(=C(/[O-])c1ccc([N+](=O)[O-])cc1)[n+]1ccccc1	none
COc1ccc(Cn2cc(CN3CC(N4CCN(C)CC4)CS3(=O)=O)nn2)cc1 (stereo not given)	none (no result: Scp1 inh, GRK2 aptamer HTS, STEP inh, DNMT1 block)
Cn1c(=O)c(=O)n(C)c2cc(S(=O)(=O)CCC(=O)NCc3ccccc3)ccc21	Scp1 inh 71.4 | Scp1 confirm inactive | Scp-1 MG ctr inactive
CCOc1ccc(Br)cc1C(=O)N/N=C/c1ccc([N+](=O)[O-])cc1	Scp1 inh 80.9 | Scp1 confirm 32.1 | Scp-1 MG ctr inactive | Scp-1 Tm shift inactive
CC(=O)c1c(C)n(C)c2ccc(OC(=O)c3ccc([N+](=O)[O-])cc3)cc12	Scp1 inh 59 | Scp1 confirm inactive | Scp-1 MG ctr inactive

Bioassay records as filed in PubChem.
